Data: PMC6061410 (Clinical Drug Investigation, 2018)

Tests used:
[1] = Pharmacokinetics after single and multiple doses, part 1; format: in vivo, human; settings: for Tmax: median and range (minimum, maximum); for AUC(0-t): AUC0–24, young
Method in brief: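 Randomised 3:1 double-blind placebo-controlled groups (9 active, 3 placebo) of healthy young or elderly subjects took 5- or 25-mg tablets. Dosing was a single dose on day 1, QD or BID for 10 days from day 4, and a single dose on day 14. Fasted on days 1 and 14. Blood was sampled through day 23 and urine after first and last doses (QD only). Plasma/urine LC-MS/MS used a seven-point calibration. Geometric mean (%CV) values were reported.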

[2] = cited from earlier work
CYP3A4 = settings: cited from earlier work
Effect of food intake = format: in vivo, human; settings: 25 mg; for Cmax: human, plasma, oral, Cmax at steady state, gMean
Method in brief: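 Healthy young (25 mg, group 2) and elderly (25 mg, group 5) subjects were dosed once daily with tablets. On day 12, group 2 dosed light-fed (standardised ~500 kcal breakfast 30 min pre-dose) and group 5 dosed light-fasted (no food ≥10 h before until 1 h after). Day 12 plasma profiles were compared with day 14 fasted profiles (no food ≥10 h before until 3.5 h after) as gMean ratios.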

[3] = young, 10 mg QD, multiple dose, gMean (%CV)
[4] = young, 10 mg QD, single dose, gMean (%CV)
[5] = young, 25 mg QD, multiple dose, gMean (%CV)
[6] = young, 25 mg QD, single dose, gMean (%CV)
[7] = young, 50 mg QD, multiple dose, gMean (%CV)
[8] = young, 50 mg QD, single dose, gMean (%CV)
[9] = young, 75 mg BID, single dose, gMean (%CV)
[10] = young, 75 mg QD, multiple dose, gMean (%CV)
[11] = young, 75 mg QD, single dose, gMean (%CV)
[12] = young subjects, standardised light breakfast

Compound: C[C@@H](Oc1ccc(S(C)(=O)=O)cc1C(=O)N1C[C@@H]2C[C@]2(c2cc(C(F)(F)F)on2)C1)C(F)(F)F [BI 425809]
- Cmax ([1]; human, plasma, oral, 50 mg, Cmax, young, 50 mg QD, single dose, gMean (%CV)): 397 nM
- Cmax ([1]; human, plasma, oral, 50 mg, Cmax,ss, elderly, 50 mg QD, multiple dose, gMean (%CV)): 802 nM
- Cmax ([1]; human, plasma, oral, 50 mg, Cmax,ss, young, 50 mg QD, multiple dose, gMean (%CV)): 800 nM
- Tmax ([1]; human, plasma, oral, 50 mg, tmax, elderly, 50 mg QD, single dose): 4.5 h
- Tmax ([1]; human, plasma, oral, 50 mg, tmax, young, 50 mg QD, single dose): 4.5 h
- Tmax ([1]; human, plasma, oral, 50 mg, tmax,ss, elderly, 50 mg QD, multiple dose): 4.5 h
- Tmax ([1]; human, plasma, oral, 50 mg, tmax,ss, young, 50 mg QD, multiple dose): 3.5 h
- AUC(0-t) ([1]; human, plasma, oral, 75 mg, 75 mg BID, single dose, fed, gMean (%CV)): 12 µM·h
- AUC(0-t) ([1]; human, plasma, oral, 75 mg, 75 mg QD, single dose, fasted, gMean (%CV)): 7.17 µM·h
- AUC ([1]; human, plasma, oral, 75 mg, AUCτ,ss, young, 75 mg QD, multiple dose, gMean (%CV)): 16.5 µM·h
- Cmax ([1]; human, plasma, oral, 75 mg, Cmax, young, 75 mg BID, single dose, fed, gMean (%CV)): 884 nM
- Cmax ([1]; human, plasma, oral, 75 mg, Cmax, young, 75 mg QD, single dose, fasted, gMean (%CV)): 451 nM
- Cmax ([1]; human, plasma, oral, 75 mg, Cmax,ss, young, 75 mg QD, multiple dose, gMean (%CV)): 1020 nM
- Tmax ([1]; human, plasma, oral, 75 mg, tmax, young, 75 mg BID, single dose): 4.02 h
- Tmax ([1]; human, plasma, oral, 75 mg, tmax,ss, young, 75 mg BID, multiple dose, tmax,22 given): 3.5 h
- Tmax ([1]; human, plasma, oral, 75 mg, tmax,ss, young, 75 mg QD, multiple dose): 4.5 h
- exposure multiple (AUC0–24 and Cmax), 75-mg BID dose group vs 25-mg dose group ([1]; in vivo): 3.2 fold
- increase in AUCτ,ss, 75 mg BID vs. 75 mg QD ([1]; multiple dosing): 14%
- increase in Cmax,ss, 75 mg BID vs. 75 mg QD ([1]; multiple dosing): 90%
- Cmax ([1]; read-out: Cmax,ss, young, 10 mg QD, multiple dose, gMean (%CV)): 221 nM
- AUCτ,ss,norm [1, 3]: 387 (22.2) nmol·h/L/mg
- Cmax,ss,norm [1, 3]: 22.1 (19.5) nmol/L/mg
- AUC0–24,norm [1, 4]: 141 (20.1) nmol·h/L/mg
- Cmax,norm [1, 4]: 10.9 (19.0) nmol/L/mg
- AUCτ,ss,norm [1, 5]: 425 (31.7) nmol·h/L/mg
- Cmax,ss,norm [1, 5]: 23.3 (27.6) nmol/L/mg
- AUC0–24,norm [1, 6]: 149 (18.2) nmol·h/L/mg
- Cmax,norm [1, 6]: 11.1 (19.7) nmol/L/mg
- AUCτ,ss,norm [1, 7]: 285 (29.4) nmol·h/L/mg
- Cmax,ss,norm [1, 7]: 16.0 (26.3) nmol/L/mg
- AUC0–24,norm [1, 8]: 120 (24.4) nmol·h/L/mg
- Cmax,norm [1, 8]: 7.95 (28.7) nmol/L/mg
- AUCτ,ss,norm ([1]; young, 75 mg BID, multiple dose, AUCτ,22,norm given, gMean (%CV)): 251 (20.2) nmol·h/L/mg
- Cmax,ss,norm ([1]; young, 75 mg BID, multiple dose, Cmax,22,norm given, gMean (%CV)): 25.8 (17.2) nmol/L/mg
- AUC0–24,norm [1, 9]: 160 (13.7) nmol·h/L/mg
- Cmax,norm [1, 9]: 11.8 (8.72) nmol/L/mg
- AUCτ,ss,norm [1, 10]: 220 (29.6) nmol·h/L/mg
- Cmax,ss,norm [1, 10]: 13.6 (23.1) nmol/L/mg
- AUC0–24,norm [1, 11]: 95.6 (17.9) nmol·h/L/mg
- Cmax,norm [1, 11]: 6.01 (17.9) nmol/L/mg
- Adjusted gMean ratio Cmax, tablet fasted vs. oral solution fasted ([2]; 90% CI 45.1–55.4): 50.0%
- Adjusted gMean ratio AUC0–tz, tablet fasted vs. oral solution fasted ([2]; 90% CI 74.0–87.6): 80.5%
- Adjusted gMean ratio AUC0–tz, tablet fed vs. strongly fasted ([2]; high-fat/high-calorie breakfast ~ 1000 kcal, 90% CI 115.7–137.0): 125.9%
- Adjusted gMean ratio Cmax, tablet fed vs. strongly fasted ([2]; high-fat/high-calorie breakfast ~ 1000 kcal, 90% CI 128.3–157.4): 142.1%
- increase in AUC, high-fat/high-calorie meal vs. fasted ([2]; single dose 25 mg tablet): 26%
- increase in Cmax, high-fat/high-calorie meal vs. fasted ([2]; single dose 25 mg tablet): 42%
- median time to maximum plasma concentration ([2]; single doses 0.5–150 mg, oral solution, young healthy male volunteers): ~ 45 min
- tolerability of single doses ([2]; single doses up to 100 mg, oral solution, young healthy male volunteers): generally well tolerated
- role of CYP3A4 in metabolic pathway (CYP3A4; drug–drug interaction study confirming in-vitro data): major component of the BI 425809 metabolic pathway
- CYP3A4 induction (CYP3A4; in-vitro and clinical studies): has the potential to induce CYP3A4 activity
- metabolising enzyme (CYP3A4; in-vitro and clinical studies): primarily metabolised by CYP3A4
- gMean ratio (light fed:light fasted) steady-state AUC (Effect of food intake): 105.2%
- gMean ratio (light fed:light fasted) steady-state Cmax (Effect of food intake): 106.8%
- gMean ratio (light fasted:fasted) steady-state AUC (Effect of food intake; elderly subjects): 104.5%
- gMean ratio (light fasted:fasted) steady-state Cmax (Effect of food intake; elderly subjects): 108.3%
- gMean ratio (light fed:fasted) steady-state AUC (Effect of food intake; young subjects): 114.0%
- gMean ratio (light fed:fasted) steady-state Cmax (Effect of food intake; young subjects): 123.2%
- increase in steady-state AUC, light fed compared with fasted (Effect of food intake; [12]): 14%
- increase in steady-state Cmax, light fed compared with fasted (Effect of food intake; [12]): 23%
- Cmax (Effect of food intake; healthy elderly subjects, fasted): 611 nM
- Cmax (Effect of food intake; healthy elderly subjects, light fasted): 662 nM
- Cmax (Effect of food intake; healthy young subjects, fasted): 574 nM
- Cmax (Effect of food intake; healthy young subjects, fed (light fed)): 707 nM
